Jurkat NFkB inh = inhibitors of induced NF-kB luciferase reporter, primary screen, TCR NF-kB activation inhibitor project, cell-based, luminescence, uHTS | Jurkat, PMA/ionomycin-induced NF-kB luciferase reporter | 330,000 tested, 0.53% active | inhibition, % at 4 µM; in the data active = inhibition above about 50%
697 NFkB inh = inhibitors of PMA/ionomycin-induced NF-kB reporter, 697 cells, primary screen, B-cell NF-kB inhibitor project, cell-based, luminescence, uHTS | inhibition, % at 4 µM | 330,000 tested, 0.33% active | 697 B-cell NF-kB luciferase reporter, 16 h; in the data active = inhibition above about 35%
aSyn UTR inh = MLPCN primary screen, SNCA 5' untranslated region. alpha-synuclein 5'UTR reporter, inhibitor activity. inhibition, % (tested at 7.5 µM). 300,000 tested, 0.82% active; in the data active = inhibition above about 60%;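 also: H4 neuroglioblastoma cells stably carrying SNCA 5'UTR luciferase fusion; 0% = DMSO wells and 100% = positive control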
Mdm2-MdmX inh = inhibitors of human Mdm2-MdmX association, primary screen, cell-based, luminescence, split luciferase, SaOS-2, uHTS; AID 485346, 2010; 330,000 tested, 3% active; SaOS-2 split-luciferase Mdm2/MdmX complementation; inhibition, % at 8 µM; Protein Mdm4 (Homo sapiens) + E3 ubiquitin-protein ligase Mdm2 (Homo sapiens), …;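 active = inhibition of at least 50% at 8 µM in the primary screen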
VIM-2 inh = VIM-2 metallo-beta-lactamase inhibitors, primary screen, biochemical, epi-absorbance readout, Pseudomonas aeruginosa enzyme; 290,000 tested, 0.89% active; inhibition, % at 5.6 µM; purified VIM-2, nitrocefin hydrolysis, epi-absorbance fluorescence;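 active = inhibition above the mean of all tested compounds plus 3 SD, cutoff set per screening run, cut at about 7.5% in these data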;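 also: red hydrolysis product quenches plate fluorescence so inhibitors raise well fluorescence; 0% = enzyme with DMSO and 100% = DMSO without enzyme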
IMP-1 inh-1 = IMP-1 metallo-beta-lactamase inhibitors, primary screen, biochemical, epi-absorbance readout, Pseudomonas aeruginosa enzyme | metallo-beta-lactamase IMP-1 (Pseudomonas aeruginosa) | purified IMP-1, nitrocefin hydrolysis, epi-absorbance fluorescence | inhibition, % at 5.6 µM | 290,000 tested, 0.45% active | AID 1556, 2009;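 active = inhibition above the mean plus 3 SD of all compounds in the same screening run, cut at about 4.5% in these data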;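 also: 0% = IMP-1 with DMSO and 100% = DMSO wells lacking enzyme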
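Test system: recombinant IMP-1 enzyme, purified / Medium: HEPES buffer pH 7.1 with ZnSO4 and Brij 35 / Doses: single dose, 5.6 µM / Times: 25 °C, 15 min preincubation, 25 min reaction / Detection: Epi-absorbance via hydrolysed-nitrocefin quenching of white-plate fluorescence, 480/530 nm, EDTA stop / Evaluation: percent inhibition from optical density relative to buffer-blank wells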
IMP-1 inh-2 = IMP-1 metallo-beta-lactamase inhibitors, confirmation, selectivity assay for selective VIM-2 inhibitor project, biochemical, epi-absorbance readout, triplicate. shares compounds with VIM-2 inh. purified IMP-1, nitrocefin hydrolysis, epi-absorbance fluorescence. inhibition, % at 5.6 µM. 1,300 tested, under 10 active. AID 1856, 2009; call rule not given here;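 also: 0% = enzyme with vehicle and 100% = vehicle without enzyme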
VIM-2 FRET ctr = VIM-2 inhibitors in FRET format, confirmation, artefact control for selective VIM-2 inhibitor project, biochemical, epi-absorbance artifact exclusion; inhibition, % at 5.6 µM; 1,300 tested, 23% active; shares compounds with VIM-2 inh; purified VIM-2, CCF2 FRET substrate hydrolysis;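 active = inhibition above the mean of all tested compounds plus 3 SD, cut at about 19% in these data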;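 also: 0% = VIM-2 plus DMSO and 100% = no enzyme wells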
TEM-1 counter = TEM-1 serine beta-lactamase inhibitors, counter-screen for VIM-2 inhibitor project, biochemical, epi-absorbance, HTS | shares compounds with VIM-2 inh | Purified TEM-1, nitrocefin hydrolysis, epi-absorbance fluorescence | inhibition, % at 5.6 µM | 1,300 tested, 3% active;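 active = inhibition above that campaign's mean inhibition plus 3 SD, cut at about 0.46% in these data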;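 also: 0% = TEM-1 with DMSO and 100% = TEM-1 with 100 µM potassium clavulanate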
Target sequence (P62593 whole entry, looked up): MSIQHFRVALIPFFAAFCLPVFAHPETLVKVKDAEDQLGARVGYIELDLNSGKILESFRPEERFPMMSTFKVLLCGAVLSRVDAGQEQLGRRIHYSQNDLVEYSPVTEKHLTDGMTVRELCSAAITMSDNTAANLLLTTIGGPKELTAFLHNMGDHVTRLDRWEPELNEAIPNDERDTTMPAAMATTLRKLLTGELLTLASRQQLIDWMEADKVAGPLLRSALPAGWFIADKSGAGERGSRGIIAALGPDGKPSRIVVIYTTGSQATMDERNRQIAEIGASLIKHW
VIM-2 confirm 2 = VIM-2 metallo-beta-lactamase inhibitors, confirmation, biochemical, epi-absorbance, hits shared with IMP-1 screen. shares compounds with VIM-2 inh. purified VIM-2, nitrocefin hydrolysis. inhibition, % at 5.6 µM. 1,300 tested, 96% active. AID 2187, 2009;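 active = inhibition of the VIM-2 beta-lactamase enzyme above about 11% from the earlier first-round screen, limit read from the data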;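 also: 0% = VIM-2 with DMSO and 100% = buffer wells without enzyme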
* marks the source's active call; other numbers are inactive results; / = not tested or not shown. Compounds with a hit are over-represented: about 4.7% of the library has one in this group of screens.

SMILES	Jurkat NFkB inh	697 NFkB inh	aSyn UTR inh	Mdm2-MdmX inh	VIM-2 inh	IMP-1 inh-1	IMP-1 inh-2	VIM-2 FRET ctr	TEM-1 counter	VIM-2 confirm 2
O=C(COc1ccc2c(-c3ccccc3)cc(=O)oc2c1)NCCCN1CCOCC1	-10	-41	-3	10	-1	-2	/	/	/	/
COC(=O)c1ccc(NC(=O)CN2C(=O)c3ccccc3S2(=O)=O)cc1	-5	-7	33	8	-3	-1	/	/	/	/
N#CC1CC(c2ccccc2)Nc2cc(Cl)ccc2N1 (stereo unspecified)	-16	-153	-331	-9	-3	-3	/	/	/	/
O=C(CSc1ncn[nH]1)N1N=C(c2ccc(Cl)cc2)CC1c1ccco1 (stereo unspecified)	-10	17	21	16	13*	0	-3	30*	-6	17*
O=C(N/N=C/C1CC=CCC1)c1ccc(O)cc1O (stereo unspecified)	3	16	19	-1	-3	-2	/	/	/	/
CN(C)S(=O)(=O)c1ccc(C(=O)Nc2ccccc2SCCC#N)cc1	5	-3	-3	-21	-1	-1	/	/	/	/
Oc1c(Cl)cc(Cl)cc1CNc1ccc(Br)cn1	7	-38	-28	-108	-2	6.1*	/	/	/	/
NC(=O)c1ccccc1OCC(=O)Nc1ccc2c(c1)CCC2	-41	-45	/	10	/	/	/	/	/	/
Cc1nn2c(NCCCN(C)C)c3c(nc2c1-c1ccccc1)CCCC3	31	-11	-30	39	45*	-1	-2	0	-6	53*
Cc1cnc(C(=O)Oc2ccc(-c3ccccc3)cc2)cn1	-18	9	-16	2	-2	-4	/	/	/	/
CC(Oc1ccc2c(c1)c1ccnc3c4ccccc4c(=O)n2c13)C(=O)NCCN1CCOCC1 (stereo unspecified)	-18	5	-76	42	27*	-2	-2	-8	-8	36*
CC(=O)c1ccc(NC(=O)C2CCCN(c3ncnc4c3nc3n4CCCCC3)C2)cc1 (stereo unspecified)	-5	1	11	29	-1	-5	/	/	/	/
COc1ccc(Cl)cc1NC(=O)Nc1cn(C)nc1C	12	18	10	18	-3	-5	/	/	/	/
Cc1ccccc1C(=O)c1cccn1CC(=O)O	-9	13	-4	12	38*	-3	-2	57*	1.3*	43*
CCSc1ccc2nnc(-c3ccc(F)cc3)n2n1	5	8	36	19	14*	-2	-1	-4	0	24*
CCOC(=O)c1cnc2c(CC)cccc2c1NCCN1CCOCC1	8	-7	-2	13	14*	-2	-3	1	-6	24*
COc1ccc(Cn2c(=O)[nH]c3cc(C(=O)Nc4ccc(N5CCN(C)CC5)cc4)ccc32)cc1	-17	-24	5	21	16*	-2	-2	-5	-5	42*

Source: PubChem BioAssay (several laboratories)
